Measured values of several laboratories.
Lines come from different studies, so protocols differ.
Target: Serine/threonine-protein kinase TNNI3K (TNNI3K, Homo sapiens, UniProt Q59H18)
Residues used in one study (Q59H18 1-835): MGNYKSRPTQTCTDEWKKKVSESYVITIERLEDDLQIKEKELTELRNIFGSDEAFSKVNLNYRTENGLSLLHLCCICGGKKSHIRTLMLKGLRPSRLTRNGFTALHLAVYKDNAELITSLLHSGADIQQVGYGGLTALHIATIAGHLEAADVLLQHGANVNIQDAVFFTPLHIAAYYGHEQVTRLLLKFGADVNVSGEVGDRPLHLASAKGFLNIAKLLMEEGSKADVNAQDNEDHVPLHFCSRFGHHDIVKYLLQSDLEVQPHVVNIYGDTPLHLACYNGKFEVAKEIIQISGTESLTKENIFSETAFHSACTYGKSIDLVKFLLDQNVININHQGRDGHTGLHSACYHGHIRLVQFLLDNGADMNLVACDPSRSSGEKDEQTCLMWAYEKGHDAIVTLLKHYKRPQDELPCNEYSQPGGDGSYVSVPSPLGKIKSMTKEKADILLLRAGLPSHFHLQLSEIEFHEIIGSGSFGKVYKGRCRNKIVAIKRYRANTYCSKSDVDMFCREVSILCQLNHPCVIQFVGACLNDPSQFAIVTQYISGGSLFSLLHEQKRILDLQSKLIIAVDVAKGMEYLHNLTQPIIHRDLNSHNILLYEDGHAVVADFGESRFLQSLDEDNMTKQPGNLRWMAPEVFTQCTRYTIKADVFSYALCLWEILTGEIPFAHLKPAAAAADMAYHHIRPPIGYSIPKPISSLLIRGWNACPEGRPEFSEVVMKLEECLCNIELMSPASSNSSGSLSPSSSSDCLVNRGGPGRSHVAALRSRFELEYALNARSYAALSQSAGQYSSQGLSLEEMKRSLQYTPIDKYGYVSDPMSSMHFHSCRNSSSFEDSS

Structure (SMILES) | observed | method | tested at | remaining binding [%]
CS(=O)(=O)N1CCCC(NC(=O)[C@H](CCC2CCCCC2)NC(=O)c2ccc(CNc3ncnc4c3nnn4-c3ccccc3)cc2)C1 (stereo partly shown) | cell-free assay | competition with immobilised ligand | 0.1 µM | 63
Nc1ncc2c(n1)-c1c([nH]c3ccc(C#CC4CC4)cc13)CCCC2 | binding | competition with immobilised ligand | 1 µM | 94
O=C(NCCCC1CCCCC1)c1ccc(CNC(=O)c2cnn(-c3ccccc3)c2C(F)(F)F)cc1 | cell-free assay | competition with immobilised ligand | 0.1 µM | 79
COc1ccnn2ncc(-c3ccnc(N(C)C)n3)c12 | binding | – | 1 µM | 93
COc1ccc2c(O[C@@H]3C[C@H]4C(=O)N[C@]5(C(=O)O)CC5/C=C\CCCCC[C@H](NC(=O)OC5CCCC5)C(=O)N4C3)cc(-c3csc(NC(=O)C(C)C)n3)nc2c1C (stereo partly shown) | cell-free assay | competition with immobilised ligand | 1 µM | 100
O=C(c1ccc(Nc2ncc(Cl)c(-c3ccc(Cl)s3)n2)cc1)N1CCC(N2CCCC2)CC1 | binding | competition with immobilised ligand | 1 µM | 50
COc1ncc2cc3ccccc3nc2c1C#N | cell-free assay | competition with immobilised ligand | 5 µM | 100
Nc1cnc(N2CCc3cc(S(=O)(=O)Nc4c(F)cc(Cl)cc4F)cc(N4CCCC4=O)c32)nc1 | binding | competition with immobilised ligand | 1 µM | 49
CCN1CCN(Cc2ccc(C(=O)Nc3ccc(C)c(Oc4ccc5c(c4)CC(=O)N5)c3)cc2C(F)(F)F)CC1 | binding | competition with immobilised ligand | 1 µM | 88
CS(=O)(=O)c1cc(C2(NC(=O)c3cncc4c3cnn4-c3ccc(F)cc3)CC2)ccn1 | cell-free assay | competition with immobilised ligand | 1 µM | 64
C[C@H]1CCN(c2nccc(-c3cnn4ncccc34)n2)C1 | binding | – | 1 µM | 100
O=C(NCC1CCOCC1)c1n[nH]cc1NC(=O)c1c(F)cccc1F | binding | competition with immobilised ligand | 1 µM | 100
c1cnn2ncc(-c3ccnc(N4CCC45COC5)n3)c2c1 | binding | – | 1 µM | 100
CNC(=O)[C@@H]1CC[C@@H](n2c(-c3ccc4cnccc4c3)nc3ccc(C(=O)NCc4cccc(C(N)=O)c4)cc32)C1 | binding | competition with immobilised ligand | 1 µM | 100
CC1CCCN1c1nccc(-c2cnn3ncccc23)n1 (stereo not shown) | binding | – | 1 µM | 99
O=C(c1ccc(Nc2nccc(-c3cc4ccccc4s3)n2)cc1)N1CCC(N2CCCC2)CC1 | binding | competition with immobilised ligand | 1 µM | 71
N[C@H]1CCN(c2nccc(-c3cnn4ncccc34)n2)C1 | binding | – | 1 µM | 100
C=CC(=O)N1CCC(C(=O)NCC(=O)N2CCN(c3nc(-c4cnc(N)nc4C(F)F)nc(N4CCOCC4)n3)CC2)CC1 | binding | competition with immobilised ligand | 1 µM | 100
Cc1cnn2ncc(-c3ccnc(N(C)C)n3)c2c1 | binding | – | 1 µM | 100
CCOC(=O)c1cc2cc(-c3cc(C(=O)NCc4ccc(C(=O)O)cc4)nn3C)ccc2[nH]1 | cell-free assay | competition with immobilised ligand | 0.1 µM | 100
Cc1cnc(Nc2ccc(C(=O)N3CCC(N4CCCC4)CC3)cc2)nc1-c1cc2ccccc2s1 | binding | competition with immobilised ligand | 1 µM | 31
F[C@@H]1CCN(c2nccc(-c3cnn4ncccc34)n2)C1 | binding | – | 1 µM | 100
